Reference: ChEMBL document CHEMBL1158565, “Antagonism of 4-substituted 1,4-dihydropyridine-3,5-dicarboxylates toward voltage-dependent L-type Ca2+ channels Ca V 1.3 and Ca V 1.2” (Bioorg Med Chem, 2010)
pIC50: −log10 of the molar value.

Legend:
[1] = molecular target: T1, Voltage-dependent L-type calcium channel subunit alpha-1C (Oryctolagus cuniculus, UniProt P15381); assay: Antagonist activity at rabbit Cav1.2 expressed in tsA201 cells assessed as inhibition of voltage pulse-induced calcium current at 100 nM by whole-cell patch-clamp recording
T1 sequence (P15381 whole entry): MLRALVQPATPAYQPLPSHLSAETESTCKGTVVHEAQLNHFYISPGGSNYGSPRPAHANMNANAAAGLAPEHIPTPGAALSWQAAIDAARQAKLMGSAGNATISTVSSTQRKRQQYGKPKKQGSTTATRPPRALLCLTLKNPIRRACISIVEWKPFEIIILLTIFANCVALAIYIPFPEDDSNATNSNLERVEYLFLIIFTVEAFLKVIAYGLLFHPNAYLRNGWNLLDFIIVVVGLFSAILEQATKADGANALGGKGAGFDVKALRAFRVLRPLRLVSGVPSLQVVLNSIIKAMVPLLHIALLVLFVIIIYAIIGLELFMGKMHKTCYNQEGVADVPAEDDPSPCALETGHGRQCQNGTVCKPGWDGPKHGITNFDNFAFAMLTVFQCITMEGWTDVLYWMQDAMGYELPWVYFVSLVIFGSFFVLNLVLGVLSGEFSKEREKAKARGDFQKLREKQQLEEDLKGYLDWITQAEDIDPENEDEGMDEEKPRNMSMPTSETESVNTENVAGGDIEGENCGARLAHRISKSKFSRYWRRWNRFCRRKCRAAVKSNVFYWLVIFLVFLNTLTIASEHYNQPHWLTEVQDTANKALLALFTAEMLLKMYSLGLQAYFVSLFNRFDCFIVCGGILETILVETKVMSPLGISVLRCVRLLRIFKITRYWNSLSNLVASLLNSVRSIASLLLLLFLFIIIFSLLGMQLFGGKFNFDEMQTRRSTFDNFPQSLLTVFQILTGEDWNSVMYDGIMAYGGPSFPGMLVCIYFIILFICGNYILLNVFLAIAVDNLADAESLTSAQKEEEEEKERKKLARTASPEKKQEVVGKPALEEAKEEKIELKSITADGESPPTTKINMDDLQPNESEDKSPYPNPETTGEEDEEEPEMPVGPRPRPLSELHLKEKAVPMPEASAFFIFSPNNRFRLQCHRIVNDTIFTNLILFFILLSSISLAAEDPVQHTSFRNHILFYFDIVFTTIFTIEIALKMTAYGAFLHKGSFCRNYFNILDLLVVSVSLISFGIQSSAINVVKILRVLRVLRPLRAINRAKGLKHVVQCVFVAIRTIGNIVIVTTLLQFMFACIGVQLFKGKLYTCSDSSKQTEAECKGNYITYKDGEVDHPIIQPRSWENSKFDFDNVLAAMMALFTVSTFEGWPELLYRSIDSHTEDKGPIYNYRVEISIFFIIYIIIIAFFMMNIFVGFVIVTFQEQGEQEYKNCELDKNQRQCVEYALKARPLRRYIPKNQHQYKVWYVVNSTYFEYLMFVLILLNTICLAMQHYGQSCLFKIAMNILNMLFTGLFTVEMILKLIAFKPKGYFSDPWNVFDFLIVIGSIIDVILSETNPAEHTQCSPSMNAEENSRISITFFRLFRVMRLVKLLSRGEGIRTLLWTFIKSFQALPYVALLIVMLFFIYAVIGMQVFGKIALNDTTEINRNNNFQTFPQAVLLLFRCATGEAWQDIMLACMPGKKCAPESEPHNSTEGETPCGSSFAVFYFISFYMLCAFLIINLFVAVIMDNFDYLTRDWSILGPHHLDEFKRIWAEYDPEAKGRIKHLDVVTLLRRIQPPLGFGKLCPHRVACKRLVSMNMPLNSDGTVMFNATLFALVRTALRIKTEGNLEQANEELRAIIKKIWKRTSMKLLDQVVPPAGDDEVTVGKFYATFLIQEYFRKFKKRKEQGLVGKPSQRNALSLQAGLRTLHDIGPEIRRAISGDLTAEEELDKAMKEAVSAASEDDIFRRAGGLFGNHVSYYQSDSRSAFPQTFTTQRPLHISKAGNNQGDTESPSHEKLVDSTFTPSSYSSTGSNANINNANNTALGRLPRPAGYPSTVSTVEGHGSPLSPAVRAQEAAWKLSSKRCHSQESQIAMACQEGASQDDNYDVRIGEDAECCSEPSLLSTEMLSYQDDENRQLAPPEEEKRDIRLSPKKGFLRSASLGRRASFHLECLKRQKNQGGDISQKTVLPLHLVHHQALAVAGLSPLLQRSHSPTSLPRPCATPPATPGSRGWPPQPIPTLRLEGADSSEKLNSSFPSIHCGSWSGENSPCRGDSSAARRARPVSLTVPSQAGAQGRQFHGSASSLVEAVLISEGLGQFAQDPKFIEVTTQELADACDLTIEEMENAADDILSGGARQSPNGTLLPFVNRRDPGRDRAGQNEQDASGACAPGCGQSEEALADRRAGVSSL

[2] = molecular target: Voltage-dependent L-type calcium channel subunit alpha-1D (Rattus norvegicus) (UniProt P27732); assay: Antagonist activity at rat Cav1.3 expressed in HEK293 cells assessed as inhibition of voltage pulse-induced calcium current at 100 nM by whole-cell patch-clamp recording
Chain of Voltage-dependent L-type calcium channel subunit alpha-1D (Rattus norvegicus) (P27732 whole entry, the tested form may be a part): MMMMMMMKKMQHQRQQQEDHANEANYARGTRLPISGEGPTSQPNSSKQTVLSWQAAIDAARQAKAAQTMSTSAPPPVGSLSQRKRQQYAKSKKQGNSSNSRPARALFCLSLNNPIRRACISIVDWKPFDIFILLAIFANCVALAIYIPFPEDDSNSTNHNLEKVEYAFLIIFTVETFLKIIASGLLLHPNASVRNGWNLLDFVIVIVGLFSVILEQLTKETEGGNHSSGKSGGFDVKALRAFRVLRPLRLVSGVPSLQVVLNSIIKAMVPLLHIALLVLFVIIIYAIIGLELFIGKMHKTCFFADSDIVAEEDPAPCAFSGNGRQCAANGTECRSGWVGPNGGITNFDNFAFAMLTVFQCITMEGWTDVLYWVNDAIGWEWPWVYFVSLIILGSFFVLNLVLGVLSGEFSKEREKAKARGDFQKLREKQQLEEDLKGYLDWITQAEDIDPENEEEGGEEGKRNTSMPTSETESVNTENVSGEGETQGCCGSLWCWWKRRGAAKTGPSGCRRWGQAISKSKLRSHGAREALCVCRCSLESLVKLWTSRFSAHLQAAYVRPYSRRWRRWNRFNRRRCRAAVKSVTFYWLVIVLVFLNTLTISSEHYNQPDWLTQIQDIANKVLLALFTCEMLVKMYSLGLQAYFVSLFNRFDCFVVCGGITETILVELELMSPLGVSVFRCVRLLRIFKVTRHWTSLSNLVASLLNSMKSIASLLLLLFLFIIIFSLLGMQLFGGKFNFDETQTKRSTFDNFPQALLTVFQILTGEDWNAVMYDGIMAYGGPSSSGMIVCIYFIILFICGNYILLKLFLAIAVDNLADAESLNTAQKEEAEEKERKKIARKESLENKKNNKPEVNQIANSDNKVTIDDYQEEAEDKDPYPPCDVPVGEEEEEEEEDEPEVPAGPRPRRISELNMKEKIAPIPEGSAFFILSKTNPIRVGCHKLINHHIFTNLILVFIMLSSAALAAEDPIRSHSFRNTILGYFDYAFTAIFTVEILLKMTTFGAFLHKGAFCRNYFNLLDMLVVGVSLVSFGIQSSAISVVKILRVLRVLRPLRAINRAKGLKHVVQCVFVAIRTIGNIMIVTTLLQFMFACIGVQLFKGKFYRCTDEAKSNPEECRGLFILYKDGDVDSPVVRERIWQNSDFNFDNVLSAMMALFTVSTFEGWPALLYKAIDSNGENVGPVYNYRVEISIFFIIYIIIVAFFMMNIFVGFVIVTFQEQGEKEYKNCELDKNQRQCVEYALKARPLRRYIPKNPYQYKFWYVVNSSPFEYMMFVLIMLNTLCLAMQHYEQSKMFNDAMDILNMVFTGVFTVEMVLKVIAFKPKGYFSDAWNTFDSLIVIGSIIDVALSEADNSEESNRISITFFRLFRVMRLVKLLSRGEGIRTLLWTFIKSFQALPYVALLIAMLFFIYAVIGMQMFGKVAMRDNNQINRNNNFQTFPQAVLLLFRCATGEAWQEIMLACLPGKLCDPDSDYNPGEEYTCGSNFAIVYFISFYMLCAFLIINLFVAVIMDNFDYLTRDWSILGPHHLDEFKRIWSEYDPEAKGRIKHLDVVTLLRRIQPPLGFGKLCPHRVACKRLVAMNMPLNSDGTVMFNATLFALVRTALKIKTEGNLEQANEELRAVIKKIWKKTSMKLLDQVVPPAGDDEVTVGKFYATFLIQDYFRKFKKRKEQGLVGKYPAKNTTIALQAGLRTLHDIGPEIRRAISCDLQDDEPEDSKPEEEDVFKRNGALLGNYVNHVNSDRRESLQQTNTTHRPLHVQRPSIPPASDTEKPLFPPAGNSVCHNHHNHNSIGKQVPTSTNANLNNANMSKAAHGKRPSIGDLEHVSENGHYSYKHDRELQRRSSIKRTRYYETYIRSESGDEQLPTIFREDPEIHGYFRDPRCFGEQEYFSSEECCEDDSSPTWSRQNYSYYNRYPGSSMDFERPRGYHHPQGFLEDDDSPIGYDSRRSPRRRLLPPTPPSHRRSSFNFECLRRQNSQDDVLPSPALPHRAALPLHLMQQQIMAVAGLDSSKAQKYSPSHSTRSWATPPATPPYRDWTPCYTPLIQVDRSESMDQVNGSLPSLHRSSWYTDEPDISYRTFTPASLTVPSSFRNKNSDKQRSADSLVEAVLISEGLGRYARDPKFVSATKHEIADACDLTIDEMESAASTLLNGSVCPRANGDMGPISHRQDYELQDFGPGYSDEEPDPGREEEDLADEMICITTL

[3] = Selectivity ratio of antagonist activity at rat Cav1.3 to antagonist activity at rabbit Cav1.2 at 100 nM; type: functional
Outline: (§1)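 Percent inhibition of Cav1.3 current was divided by that of Cav1.2 at the same concentration. Currents were from whole-cell patch clamp in transiently transfected tsA201 cells: Ba2+ bath, pH 7.4, steps from -60 mV, about 22 °C.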

[4] = Selectivity ratio of antagonist activity at rat Cav1.3 to antagonist activity at rabbit Cav1.2 at 200 nM; type: functional
Outline: as §1

[5] = molecular target: T1, Voltage-dependent L-type calcium channel subunit alpha-1C; assay: Antagonist activity at rabbit Cav1.2 expressed in tsA201 cells assessed as inhibition of voltage pulse-induced calcium current at 200 nM by whole-cell patch-clamp recording
[6] = molecular target: Voltage-dependent L-type calcium channel subunit alpha-1D (Rattus norvegicus) (UniProt P27732); assay: Antagonist activity at rat Cav1.3 expressed in HEK293 cells assessed as inhibition of voltage pulse-induced calcium current at 200 nM by FLIPR calcium 4 assay; type: functional, cell-based; conditions: in the assay text read “by whole-cell patch-clamp recording” for “by FLIPR calcium 4 assay”
Outline: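 Whole-cell patch clamp on tsA201 cells transiently cotransfected with rabbit Cav1.2 α1C or rat Cav1.3 α1D, Cavβ3 and Cavα2δ-1 (1:1:1) plus GFP. GFP cells were recorded after replating at 48 h. Bath (mM): 110 NaCl, 1 MgCl2, 10 BaCl2, 10 HEPES, 10 glucose, 20 CsCl, pH 7.4. Compound was diluted from DMSO stock and perfused. Pulses ran from -60 mV to +10 or 0 mV with tetrodotoxin at about 22 °C. Read-out was percent current inhibition.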

[7] = molecular target: T1, Voltage-dependent L-type calcium channel subunit alpha-1C; assay: Antagonist activity at rabbit Cav1.2 expressed in tsA201 cells assessed as inhibition of voltage pulse-induced calcium current at 1000 nM by whole-cell patch-clamp recording
[8] = molecular target: Voltage-dependent L-type calcium channel subunit alpha-1D (Rattus norvegicus) (UniProt P27732); assay: Antagonist activity at rat Cav1.3 expressed in HEK293 cells assessed as inhibition of voltage pulse-induced calcium current at 200 nM by whole-cell patch-clamp recording
[9] = molecular target: T1, Voltage-dependent L-type calcium channel subunit alpha-1C; assay: Antagonist activity at rabbit Cav1.2 expressed in HEK293 cells assessed as inhibition of voltage pulse-induced calcium current by FLIPR calcium 4 assay; type: functional, cell-based
Outline: (§2)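 HEK293 lines stably expressing Cavβ3 and Cavα2δ-1 plus Cav1.2 α1C (rabbit) or Cav1.3 α1D (rat) were selected with zeocin/hygromycin. Calcium signals were read by FLIPR with Calcium 4 dye. IC50 came from 11-point dose-response curves. Signal percentage error (SD/mean) was 6.4% for Cav1.2 and 4.1% for Cav1.3 cells.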

[10] = molecular target: Voltage-dependent L-type calcium channel subunit alpha-1D (Rattus norvegicus, UniProt P27732); assay: Antagonist activity at rat Cav1.3 expressed in HEK293 cells assessed as inhibition of voltage pulse-induced calcium current by FLIPR calcium 4 assay; type: functional, cell-based
Chain of Voltage-dependent L-type calcium channel subunit alpha-1D (P27732 whole entry): as the sequence (P27732 whole entry, the tested form may be a part) above
Outline: as §2

| SMILES | Selectivity ratio [4] | inhibition at 0.2 µM [5] [%] | inhibition [6] [%] | also measured |
| --- | --- | --- | --- | --- |
| CCOC(=O)C1=C(CC)NC(CC)=C(C(=O)OCC)C1c1cccc([N+](=O)[O-])c1 | – | – | – | inhibition at 0.1 µM [1]: 52%; inhibition [2]: 37%; Selectivity ratio [3]: 0.71 |
| CCOC(=O)C1=C(C)NC(C)=C(C(=O)OCC)C1C1CCCCC1 | 0.81 | 26 | 21 | – |
| CCOC(=O)C1=C(C)N=C(C)/C(=C(/O)OCC)C1c1cccs1 (stereo not drawn) | 0.87 | 65 | 57 | – |
| CC1=C(C(=O)OC(C)C)C(c2cccc([N+](=O)[O-])c2)C(C(=O)OC(C)C)=C(C)N1 | 0.86 | 77 | 66 | – |
| CCOC(=O)C1=C(C)NC(C)=C(C(=O)OCC)C1c1cc(Br)cc(Br)c1 | 0.98 | 74 | 72 | – |
| COC(=O)C1=C(C)NC(C)=C(C(=O)OC(C)(C)C)C1c1cccc([N+](=O)[O-])c1 (stereo not drawn) [MEBUDIPINE] | 0.93 | 91 | 85 | – |
| CCCC1C(C(=O)OCC)=C(C)NC(C)=C1C(=O)OCC | 0.86 | 42 | 36 | – |
| CCOC(=O)C1=C(C)NC(C)=C(C(=O)OCC)C1c1cccc(F)c1 | – | – | – | inhibition at 0.1 µM [1]: 64%; inhibition [2]: 48%; Selectivity ratio [3]: 0.75 |
| COC(=O)C1=C(C)NC(C)=C(C(=O)OC(C)C)C1c1cccc([N+](=O)[O-])c1 (stereo not drawn) | 0.93 | 96 | 89 | – |
| CCOC(=O)C1=C(C)NC(C)=C(C(=O)OCC)C1c1ccoc1 | 0.57 | 56 | 32 | – |
| CC1=C(C(=O)OC(C)(C)C)C(c2ccc([N+](=O)[O-])cc2)C(C(=O)OC(C)(C)C)=C(C)N1 | – | – | – | inhibition at 1 µM [7]: 36% |
| CCOC(=O)C1=C(C)NC(C)=C(C(=O)OCC)C1c1cc([N+](=O)[O-])ccc1Cl | 0.92 | 97 | 89 | – |
| CCOC(=O)C1=C(C(F)(F)F)NC(C(F)(F)F)=C(C(=O)OCC)C1c1cccc([N+](=O)[O-])c1 | 1.11 | 34 | 38 | – |
| CCOC(=O)C1=C(C)N=C(C)/C(=C(/O)OCC)C1c1cccnc1 (stereo not drawn) | 0.56 | 25 | – | inhibition [8]: 14% |
| CCOC(=O)C1=C(C)N=C(C)/C(=C(/O)OCC)C1/C=C/c1ccccc1 (stereo not drawn) | – | – | – | inhibition at 1 µM [7]: 30% |
| CCOC(=O)C1=C(C)NC(C)=C(C(=O)OCC)C1c1cccc(Br)c1 | – | – | – | inhibition at 0.1 µM [1]: 82%; inhibition [2]: 80%; Selectivity ratio [3]: 0.98 |
| CCOC(=O)C1=C(C)NC(C)=C(C(=O)OCC)C1c1ccc(OCc2ccc(Br)cc2)cc1 | – | – | – | inhibition at 1 µM [7]: 38% |
| CCOC(=O)C1=C(C)NC(C)=C(C(=O)OC)C1c1ccc([N+](=O)[O-])cc1 (stereo not drawn) | – | – | – | inhibition at 1 µM [7]: 48% |
| CCOC(=O)C1=C(C)NC(C)=C(C(=O)OCC)C1c1ccccc1-c1ccccc1 | 0.89 | 73 | 65 | – |
| CCOC(=O)C1=C(C)NC(C)=C(C(=O)OCC)C1c1ccc([N+](=O)[O-])cc1 | – | – | – | inhibition at 1 µM [7]: 48% |
| CCOC(=O)C1=C(C)NC(C)=C(C(=O)OCC)C1c1ccccc1I | 0.99 | 96 | 95 | – |
| CCOC(=O)C1=C(C)NC(C)=C(C(=O)OCC)C1c1ccsc1 | 0.93 | 54 | 50 | – |
| COC(=O)C1=C(C)NC(C)=C(C(=O)OCC(C)C)C1c1cccc([N+](=O)[O-])c1 (stereo not drawn) | 0.96 | 94 | 90 | – |
| CCOC(=O)C1=C(C)N=C(C)/C(=C(/O)OCC)C1c1cccc(OC)c1 (stereo not drawn) | 0.64 | 69 | – | inhibition [8]: 44% |

| SMILES | Selectivity ratio [4] | inhibition at 0.2 µM [5] [%] | inhibition [6] [%] | also measured |
| --- | --- | --- | --- | --- |
| CCOC(=O)C1=C(C)NC(C)=C(C(=O)OCC)C1c1ccc(-c2cccs2)s1 | – | – | – | inhibition at 1 µM [7]: 35% |
| CCOC(=O)C1=C(C)NC(C)=C(C(=O)OCC)C1c1ccc2ccccc2c1 | 0.75 | 16 | 12 | – |
| CCOC(=O)C1=C(C)NC(C)=C(C(=O)OCC)C1c1ccc(Cl)c([N+](=O)[O-])c1 | 0.77 | 86 | 66 | – |
| CCOC(=O)C1=C(C)NC(C)=C(C(=O)OCC)C1C(C)c1ccccc1 (stereo not drawn) | – | – | – | inhibition at 1 µM [7]: 28% |
| CCOC(=O)C1=C(C)N=C(C)/C(=C(/O)OCC)C1c1ccco1 (stereo not drawn) | 0.67 | 72 | – | inhibition [8]: 48% |
| CCOC(=O)C1=C(C)NC(C)=C(C(=O)OCC)C1c1cc(C(F)(F)F)cc(C(F)(F)F)c1 | 1 | 38 | 38 | – |
| CCOC(=O)C1=C(C)N(C)C(C)=C(C(=O)OCC)C1c1cccc([N+](=O)[O-])c1 | – | – | – | inhibition at 1 µM [7]: 35% |
| CCOC(=O)C1=C(C)NC(C)=C(C(=O)OC)C1c1cccc([N+](=O)[O-])c1 (stereo not drawn) [NITRENDIPINE] | – | – | – | inhibition at 0.1 µM [1]: 62%; inhibition [2]: 34%; Selectivity ratio [3]: 0.55 |
| CCOC(=O)C1=C(C)NC(C)=C(C(=O)OCC)C1c1ccccc1 | – | – | – | inhibition at 0.1 µM [1]: 48%; inhibition [2]: 41%; Selectivity ratio [3]: 0.85 |
| CC1=C(C(=O)OC(C)(C)C)C(c2cccc([N+](=O)[O-])c2)C(C(=O)OC(C)(C)C)=C(C)N1 | – | – | – | inhibition at 0.1 µM [1]: 32%; inhibition [2]: 22%; Selectivity ratio [3]: 0.69 |
| CCOC(=O)C1=C(C)NC(C)=C(C(=O)OCC)C1c1ccc([N+](=O)[O-])o1 | 0.95 | 43 | – | inhibition [8]: 41% |
| CCOC(=O)C1=C(C)NC(C)=C(C(=O)OCC)C1c1cccc(C(F)(F)F)c1 | 0.99 | 85 | – | inhibition [8]: 84% |
| CCOC(=O)C1=C(C)NC(C)=C(C(=O)OCC)C1c1cc2cccc(C)c2nc1Cl | – | – | – | inhibition at 1 µM [7]: 12% |
| CCOC(=O)C1=C(C)NC(C)=C(C(=O)OCC)C1c1csc2ccccc12 | 0.7 | 80 | 57 | – |
| CCOC(=O)C1=C(C)NC(CC)=C(C(=O)OCC)C1c1cccc([N+](=O)[O-])c1 (stereo not drawn) | 0.95 | 93 | 88 | – |
| CCOC(=O)C1=C(C(F)(F)F)NC(C(F)(F)F)=C(C(=O)OCC)C1c1cccc(C(F)(F)F)c1 | 1.1 | 61 | 67 | – |
| CCCC1=C(C(=O)OCC)C(c2cccc([N+](=O)[O-])c2)C(C(=O)OCC)=C(CCC)N1 | – | – | – | inhibition at 0.1 µM [1]: 25%; inhibition [2]: 27%; Selectivity ratio [3]: 1.07 |
| CC1=C(C(=O)OCC(C)C)C(c2cccc([N+](=O)[O-])c2)C(C(=O)OCC(C)C)=C(C)N1 | 1.14 | 52 | 59 | – |
| CCOC(=O)C1=C(C)NC(C)=C(C(=O)OCC)C1c1cccc(Cl)c1 | – | – | – | inhibition at 0.1 µM [1]: 58%; inhibition [2]: 59%; Selectivity ratio [3]: 1.02 |
| CCOC(=O)C1=C(CC)NC(C)=C(C(=O)OC)C1c1ccc([N+](=O)[O-])cc1 (stereo not drawn) | – | – | – | inhibition at 1 µM [7]: 28% |
| CCOC(=O)C1=C(CC)NC(C)=C(C(=O)OC)C1c1cccc([N+](=O)[O-])c1 (stereo not drawn) | – | – | – | inhibition at 0.1 µM [1]: 76%; inhibition [2]: 55%; Selectivity ratio [3]: 0.72 |
| COC(=O)C1=C(C)NC(C)=C(C(=O)OC)C1c1ccccc1[N+](=O)[O-] [NIFEDIPINE] | – | – | – | inhibition at 0.1 µM [1]: 69%; inhibition [2]: 46%; Selectivity ratio [3]: 0.67 |
| CCOC(=O)C1=C(C)N=C(C)/C(=C(/O)OCC)C1c1ccncc1 (stereo not drawn) | 0.56 | 27 | 15 | – |
| CCOC(=O)C1=C(C)NC(C)=C(C(=O)OCC)C1(C)c1ccccc1 | – | – | – | pIC50 [9]: 6.20; pIC50 [10]: 5.67 |
